Assay type in all cases: functional
The test system of assay [1] is Mus musculus. Briefly: Antitumor activity was evaluated as percent increase in life span in BDF1 mice (six mice per group) implanted intraperitoneally with P-388 leukemia cells (10e6 )at a dose of 600 mg/Kg,. The following applies: P388, ip. The gist of the method: (§1)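 Male BDF1 mice (average weight 23 g) implanted ip with 10^6 P-388 cells on day 0. Treatment in sterile 0.9% saline given ip daily for 9 days starting 24 h after implantation; saline-only controls. Animals observed up to 60 days. Median survival of treated (T) vs controls (C) expressed as %ILS = (T/C − 1) × 100; significance at P < 0.05.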

Assay [2] has as its system Mus musculus. Briefly: Antitumor activity was evaluated as median survival time in BDF1 mice (six mice per group) implanted intraperitoneally with P-388 leukemia cells (10e6 )at a dose of 600 mg/Kg,. A digest of the protocol:
(§2)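 Male BDF1 mice (average weight 23 g) inoculated ip with 10^6 P-388 leukemia cells on day 0; leukemia maintained by weekly ip passage in female DBA/2 mice. Compound in sterile 0.9% saline given ip once daily for 9 consecutive days starting 24 h after implantation; controls received saline alone. Animals observed for 60 days or until death; median survival time recorded.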

For assay [3], the system named is Mus musculus. The assay is described as follows: Antitumor activity was evaluated as percent increase in life span in BDF1 mice (six mice per group) implanted intraperitoneally with P-388 leukemia cells (10e6 )at a dose of 100 mg/Kg,. As to conditions: P388, ip. A digest of the protocol: as §1
The test system of assay [4] is Mus musculus. Briefly: Antitumor activity was evaluated as median survival time in BDF1 mice (six mice per group) implanted intraperitoneally with P-388 leukemia cells (10e6 )at a dose of 100 mg/Kg,. The gist of the method:
as §2

For assay [5], the system named is Mus musculus. The assay is described as follows: Antitumor activity was evaluated as percent increase in life span in BDF1 mice (six mice per group) implanted intraperitoneally with P-388 leukemia cells (10e6 )at a dose of 500 mg/Kg,. As to conditions: P388, ip. A digest of the protocol:
as §1

In assay [6] the test system is Mus musculus. Briefly: Antitumor activity was evaluated as percent increase in life span in BDF1 mice (six mice per group) implanted intraperitoneally with P-388 leukemia cells (10e6 )at a dose of 300 mg/Kg,. The following applies: P388, ip. A digest of the protocol: as §1
The test system of assay [7] is Mus musculus. Briefly: Antitumor activity was evaluated as median survival time in BDF1 mice (six mice per group) implanted intraperitoneally with P-388 leukemia cells (10e6 )at a dose of 500 mg/Kg,. The gist of the method:
as §2

The subject of assay [8] is Mus musculus. Briefly: Antitumor activity was evaluated as median survival time in BDF1 mice (six mice per group) implanted intraperitoneally with P-388 leukemia cells (10e6 )at a dose of 300 mg/Kg,. The gist of the method: as §2

In the case of `Nc1ncnc2c1ncn2[C@@H]1O[C@H](CO)[C@@H](O)[C@H]1O` [ADENOSINE], the ILS at 600 mg/kg with Mus musculus [1] was found to be 33%. In the assay on Mus musculus [2], the MST came out at 12 days.

`Nc1ncnc2c1ncn2C1O[C@H](COP2(=O)OCCCO2)[C@@H](O)[C@@H]1O` (stereo not given in full): in the assay with Mus musculus [3], the ILS at 100 mg/kg was determined as 0%. The compound further had an MST in the assay on Mus musculus [4] of 9 days.

As to `Nc1ncnc2c1ncn2C1O[C@H](COP2(=O)NCCCO2)[C@@H](O)[C@@H]1O` (stereo not given in full), in the assay with Mus musculus [5], the ILS at 500 mg/kg was -11%. Also, the ILS at 100 mg/kg in the assay on Mus musculus [3] amounted to 33%. The ILS at 300 mg/kg with Mus musculus [6] came out at 33%. For the same compound, the figures for the MST in the assay on Mus musculus [4], in the assay with Mus musculus [7] and in the assay with Mus musculus [8] were 12 days, 8 days and 12 days, respectively.
